Laboratory results from ChEMBL document CHEMBL1128448, “Synthesis and antifungal activity of new azole derivatives containing an N-acylmorpholine ring” (1995).
≈ marks a conversion by molar mass, not a printed value.

How the values were obtained:
[1] = tested on: Mus sp.; assay: In vivo evaluation of % survival rate after peroral administration on 3rd day at dose 0.5 mg/kg; format: functional; conditions: route oral
[2] = tested on: Candida albicans; assay: Evaluation of […] antifungal activity against Candida albicans 60 by broth macro dilution method; format: functional
How it was run: (§1)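 Yeast MIC and MFC by broth macrodilution per NCCLS M27-P in RPMI-1640 buffered with 0.165 M MOPS. Fluconazole in sterile water, other drugs in DMSO. C. parapsilosis ATCC 22019 is the reference strain in each run. MIC is the lowest concentration with turbidity ≤ the 80% inhibition standard. For MFC, 0.04 mL from clear tubes is plated on Sabouraud agar; MFC is the lowest concentration giving ≤1 colony.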

[3] = tested on: Cryptococcus neoformans; assay: Evaluation of In vitro antifungal activity against Cryptococcus neoformans 87 by broth macro dilution method; format: functional; how it was run: as §1
[4] = tested on: Pichia kudriavzevii; assay: Evaluation of In vitro antifungal activity against Candida krusei 70 by broth macro dilution method; format: functional; how it was run: as §1
[5] = tested on: Candida parapsilosis; assay: Evaluation of In vitro antifungal activity against Candida parapsilosis ATCC 141095 by broth macro dilution method; format: functional; conditions: Lodderomyces parapsilosis; how it was run: as §1
[6] = tested on: Candida albicans; assay: Evaluation of In vitro antifungal activity against Candida albicans 76 by broth macro dilution method; format: functional; how it was run: as §1
[7] = tested on: Mus sp.; assay: In vivo evaluation of % survival rate after peroral administration on 9th day at dose 0.5 mg/kg; format: functional; conditions: Mus sp., po
[8] = tested on: Candida albicans; assay: Evaluation of In vitro antifungal activity against Candida albicans 2.01 by broth macro dilution method; format: functional; how it was run: as §1
[9] = tested on: Mus musculus; assay: In vivo evaluation of % survival rate after peroral administration on 7th day at dose 0.5 mg/kg; format: functional; conditions: Mus musculus, po
[10] = tested on: Candida albicans; assay: Evaluation of In vitro antifungal activity against Candida albicans C56 by broth macro dilution method; format: functional; how it was run: as §1
[11] = tested on: Candida albicans; assay: Evaluation of In vitro antifungal activity against Candida albicans ATCC 10231 by broth macro dilution method; format: functional; how it was run: as §1
[12] = tested on: Trichophyton benhamiae; assay: In vitro evaluation of minimum inhibitory concentration against Trichophyton mentagrophytes 23; format: functional, Arthroderma benhamiae; conditions: Trichophyton benhamiae; read-out: MIC
How it was run: (§2)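 Stocks are 800 μg/mL in 50% ethanol. Each plate gets 10 μL of inoculum at 10^5 cfu/mL. Incubation at 25 °C, 48 h for yeasts and 120 h for dermatophytes and molds. Organisms are ATCC strains or clinical isolates.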

[13] = tested on: Candida albicans; assay: Evaluation of In vitro antifungal activity against Candida albicans 31 by broth macro dilution method; format: functional; how it was run: as §1
[14] = tested on: Nannizzia gypsea; assay: In vitro evaluation of minimum inhibitory concentration against Microsporum gypseum 22; format: functional; conditions: Nannizzia gypsea; read-out: MIC; how it was run: as §2
[15] = tested on: Cryptococcus neoformans; assay: Evaluation of In vitro antifungal activity against Cryptococcus neoformans 74 by broth macro dilution method; format: functional; how it was run: as §1
[16] = tested on: Kluyveromyces marxianus; assay: Evaluation of In vitro antifungal activity against yeasts by broth macro dilution method; format: functional; how it was run: as §1
[17] = tested on: Pichia kudriavzevii; assay: Evaluation of In vitro antifungal activity against Candida krusei C64 by broth macro dilution method; format: functional; how it was run: as §1
[18] = tested on: Aspergillus fumigatus; assay: In vitro evaluation of minimum inhibitory concentration against Aspergillus fumigatus 33; format: functional; conditions: Aspergillus fumigatus; read-out: MIC; how it was run: as §2
[19] = tested on: Candida parapsilosis; assay: Evaluation of In vitro antifungal activity against Candida parapsilosis 2.07 by broth macro dilution method; format: functional; conditions: Lodderomyces parapsilosis; how it was run: as §1
[20] = tested on: Mus sp.; assay: In vivo evaluation of % survival rate after peroral administration on 7th day at dose 1 mg/kg; format: functional; conditions: route oral, 1 mg/kg
[21] = tested on: Candida albicans; assay: In vitro evaluation of minimum inhibitory concentration against Candida albicans 76; format: functional; how it was run: as §2
[22] = tested on: Aspergillus niger; assay: In vitro evaluation of minimum inhibitory concentration against Aspergillus niger 18; format: functional; conditions: Aspergillus niger; read-out: MIC; how it was run: as §2
[23] = tested on: Pichia kudriavzevii; assay: In vitro evaluation of minimum inhibitory concentration against Candida krusei 70; format: functional; conditions: Pichia kudriavzevii; read-out: MIC; how it was run: as §2
[24] = tested on: Microsporum canis; assay: In vitro evaluation of minimum inhibitory concentration against Microsporum canis 47; format: functional; conditions: Microsporum canis; read-out: MIC; how it was run: as §2
[25] = tested on: Mus sp.; assay: In vivo evaluation of % survival rate after peroral administration on 3rd day at dose 1 mg/kg; format: functional; conditions: Mus sp., po
[26] = tested on: Meyerozyma guilliermondii; assay: Evaluation of In vitro antifungal activity against Candida guilliermondii 26 by broth macro dilution method; format: functional; how it was run: as §1
[27] = tested on: Trichophyton rubrum; assay: In vitro evaluation of minimum inhibitory concentration against Trichophyton rubrum 90; format: functional; conditions: Trichophyton rubrum; read-out: MIC; how it was run: as §2
[28] = tested on: Mus sp.; assay: In vivo evaluation of % survival rate after peroral administration on 5th day at dose 0.5 mg/kg; format: functional; conditions: route oral
[29] = tested on: Mus sp.; assay: In vivo evaluation of % survival rate after peroral administration on 5th day at dose 1 mg/kg; format: functional; conditions: Mus sp., po
[30] = tested on: Candida albicans; assay: Evaluation of In vitro antifungal activity against Candida albicans 60 by broth macro dilution method
[31] = tested on: Candida parapsilosis; assay: In vitro evaluation of minimum inhibitory concentration against Candida parapsilosis 61; format: functional; conditions: Lodderomyces parapsilosis; read-out: MIC; how it was run: as §2
[32] = tested on: Candida parapsilosis; assay: Evaluation of In vitro antifungal activity against Candida parapsilosis C292 by broth macro dilution method; format: functional; conditions: Lodderomyces parapsilosis; how it was run: as §1
[33] = tested on: Nakaseomyces glabratus; assay: Evaluation of In vitro antifungal activity against Torulopsis glabrata 78 by broth macro dilution method; format: functional; how it was run: as §1
[34] = tested on: Aspergillus flavus; assay: In vitro evaluation of minimum inhibitory concentration against Aspergillus flavus 19; format: functional; conditions: Aspergillus flavus; read-out: MIC; how it was run: as §2
[35] = tested on: Candida parapsilosis; assay: Evaluation of In vitro antifungal activity against Candida parapsilosis ATCC 22019 by broth macro dilution method; format: functional; conditions: Lodderomyces parapsilosis; how it was run: as §1
[36] = tested on: Candida tropicalis; assay: Evaluation of In vitro antifungal activity against Candida tropicalis 50 by broth macro dilution method; format: functional; how it was run: as §1
[37] = tested on: Candida parapsilosis; assay: Evaluation of In vitro antifungal activity against Candida parapsilosis C74 by broth macro dilution method; format: functional; conditions: Lodderomyces parapsilosis; how it was run: as §1
[38] = tested on: Mus sp.; assay: In vivo evaluation of % survival rate after peroral administration on 9th day at dose 1 mg/kg; format: functional; conditions: route oral, 1 mg/kg
[39] = tested on: Rattus norvegicus; assay: In vivo evaluation of antifungal activity against vaginal candidosis in rat at dose 0.25 mg/kg on 15th day; format: functional
How it was run: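 Groups of 10 female Wistar rats given estradiol 25 mg/kg sc on day -5, infected intravaginally with C. albicans by sterile swab on day 0; infection confirmed on day 3 by swab culture (TSB, then Sabouraud agar). Oral dosing once daily on days 3, 4, 5; vehicle controls. Vaginal swabs cultured on days 10 and 15; read-out % cured (culture-negative).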

[40] = tested on: Kluyveromyces marxianus; assay: Evaluation of In vitro antifungal activity against Candida pseudotropicalis ATCC 28838 by broth macro dilution method; format: functional; how it was run: as §1
[41] = tested on: Meyerozyma guilliermondii; assay: In vitro evaluation of minimum inhibitory concentration against Candida guilliermondii 26; format: functional; conditions: Meyerozyma guilliermondii; read-out: MIC; how it was run: as §2
[42] = tested on: Candida albicans; assay: Evaluation of In vitro antifungal activity against Candida albicans C52 by broth macro dilution method; format: functional; how it was run: as §1

## C[C@H]1N(C(=O)c2ccc(C(F)(F)F)cc2)C[C@H](O)O[C@@]1(Cn1cncn1)c1ccc(F)cc1F (stereo in doubt; (-)-39a)
[1]
  survival at 0.5 mg/kg: 100%
[2]
  MIC: 1 µg/mL (≈ 2.07 µM)
[3]
  MFC: > 64 µg/mL
  MIC: 4 µg/mL (≈ 8.29 µM)
[4]
  MFC: > 64 µg/mL
  MIC: > 64 µg/mL
[5]
  MFC: > 64 µg/mL
  MIC: > 64 µg/mL
[6]
  MFC: > 64 µg/mL
  MIC: 1 µg/mL (≈ 2.07 µM)
[7]
  survival at 0.5 mg/kg: 40%
[8]
  MFC: > 64 µg/mL
  MIC: 2 µg/mL (≈ 4.15 µM)
[9]
  survival at 0.5 mg/kg: 80%
[10]
  MFC: > 64 µg/mL
  MIC: 1 µg/mL (≈ 2.07 µM)
[11]
  MFC: > 64 µg/mL
  MIC: 0.5 µg/mL (≈ 1.04 µM)
[12]
  MIC: > 80 µg/mL
[13]
  MFC: > 64 µg/mL
  MIC: 0.5 µg/mL (≈ 1.04 µM)
[14]
  MIC: 80 µg/mL (≈ 166 µM)
[15]
  MFC: 2 µg/mL (≈ 4.15 µM)
  MIC: 0.25 µg/mL (≈ 0.518 µM)
[16]
  MIC: 0.5 µg/mL (≈ 1.04 µM)
[17]
  MFC: > 64 µg/mL
  MIC: > 64 µg/mL
[18]
  MIC: 80 µg/mL (≈ 166 µM)
[19]
  MFC: > 64 µg/mL
  MIC: 4 µg/mL (≈ 8.29 µM)
[20]
  Survival: 100%
[21]
  MIC: 10 µg/mL (≈ 20.7 µM)
[22]
  MIC: > 80 µg/mL
[23]
  MIC: > 80 µg/mL
[24]
  MIC: 40 µg/mL (≈ 82.9 µM)
[25]
  survival at 1 mg/kg: 100%
[26]
  MFC: > 64 µg/mL
  MIC: 32 µg/mL (≈ 66.3 µM)
[27]
  MIC: 40 µg/mL (≈ 82.9 µM)
[28]
  survival at 0.5 mg/kg: 100%
[29]
  survival at 1 mg/kg: 100%
[30]
  MFC: > 64 µg/mL
[31]
  MIC: 40 µg/mL (≈ 82.9 µM)
[32]
  MFC: > 64 µg/mL
  MIC: 8 µg/mL (≈ 16.6 µM)
[33]
  MFC: > 64 µg/mL
  MIC: > 64 µg/mL
[34]
  MIC: > 80 µg/mL
[35]
  MFC: 32 µg/mL (≈ 66.3 µM)
  MIC: 16 µg/mL (≈ 33.2 µM)
[36]
  MFC: > 64 µg/mL
  MIC: > 64 µg/mL
[37]
  MFC: 32 µg/mL (≈ 66.3 µM)
  MIC: 2 µg/mL (≈ 4.15 µM)
[38]
  Survival: 100%
[39]
  Cure rate: 100%
[40]
  MFC: 64 µg/mL (≈ 133 µM)
[41]
  MIC: 80 µg/mL (≈ 166 µM)
[42]
  MFC: > 64 µg/mL
  MIC: 0.5 µg/mL (≈ 1.04 µM)
